ChEMBL document CHEMBL4425094, “Novel Benzo[a]quinolizidine Analogs Induce Cancer Cell Death through Paraptosis and Apoptosis” (J Med Chem, 2016)

Assays:
[1] = tested on: DU-145; experiment: Cytotoxicity against human DU145 cells assessed as cell growth inhibition after 24 hrs by MTT assay; format: functional, cell-based; details: DU-145, 24 h
Summary of the method: (§1)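 Cells seeded 24 h in RPMI 1640 + 10% FBS. RWPE-1 was kept in K-SFM with bovine pituitary extract and EGF. Cells then exposed to compounds for 24 h at 37 °C, 5% CO2, with DMSO vehicle and docetaxel as positive control. MTT added for 4 h, absorbance read at 570 nm. Triplicate runs, IC50 reported as mean of three experiments.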

[2] = tested on: MDA-MB-231; experiment: Cytotoxicity against human MDA-MB-231 cells assessed as cell growth inhibition after 24 hrs by MTT assay; format: functional, cell-based; details: MDA-MB-231, 24 h; summary of the method: as §1
[3] = tested on: MCF7; experiment: Cytotoxicity against human MCF7 cells assessed as cell growth inhibition after 24 hrs by MTT assay; format: functional, cell-based; details: MCF7, 24 h; summary of the method: as §1
[4] = tested on: K562; experiment: Cytotoxicity against human K562 cells assessed as cell growth inhibition after 24 hrs by MTT assay; format: functional, cell-based; details: K562, 24 h; summary of the method: as §1
[5] = tested on: HeLa; experiment: Cytotoxicity against human HeLa cells assessed as cell growth inhibition after 24 hrs by MTT assay; format: functional, cell-based; summary of the method: as §1
[6] = tested on: PC-3; experiment: Cytotoxicity against human PC3 cells assessed as cell growth inhibition after 24 hrs by MTT assay; format: functional, cell-based; details: PC-3, 24 h; summary of the method: as §1
[7] = tested on: RWPE-1; experiment: Cytotoxicity against human RWPE1 cells assessed as cell growth inhibition after 24 hrs by MTT assay; format: cell-based; details: RWPE-1, 24 h; summary of the method: as §1

C[C@@H]1CC(=O)C[C@H]2c3cc(OCc4cccc(F)c4)c(OCc4cccc(F)c4)cc3CCN12
IC50 [1]: > 20 µM
IC50 [2]: 1.3 µM
IC50 [3]: > 20 µM
IC50 [4]: > 20 µM
IC50 [5]: > 20 µM
IC50 [6]: > 20 µM
IC50 [7]: > 20 µM

COc1cc2c(cc1OC)[C@@H]1C[C@H](O)C[C@@H](c3ccccc3)N1CC2
IC50 [1]: > 20 µM
IC50 [2]: > 20 µM
IC50 [3]: > 20 µM
IC50 [4]: > 20 µM
IC50 [5]: > 20 µM
IC50 [6]: > 20 µM
IC50 [7]: > 20 µM

O[C@H]1C[C@@H](c2ccccc2)N2CCc3ccccc3[C@@H]2C1
IC50 [1]: > 20 µM
IC50 [2]: > 20 µM
IC50 [3]: > 20 µM
IC50 [4]: > 20 µM
IC50 [5]: > 20 µM
IC50 [6]: > 20 µM
IC50 [7]: > 20 µM

CCCCCCOc1cc2c(cc1OCCCCCC)[C@@H]1CC(=O)C[C@@H](C)N1CC2 (relative stereo)
IC50 [1]: > 20 µM
IC50 [2]: > 20 µM
IC50 [3]: > 20 µM
IC50 [4]: > 20 µM
IC50 [5]: > 20 µM
IC50 [6]: > 20 µM
IC50 [7]: > 20 µM

CC[C@@H]1C[C@@H](O)C[C@H]2c3cc(OCc4ccccc4)c(OCc4ccccc4)cc3CCN12
IC50 [1]: 1.68 µM
IC50 [2]: 2.88 µM
IC50 [3]: 2.79 µM
IC50 [4]: 1.41 µM
IC50 [5]: 2.43 µM
IC50 [6]: 2.15 µM
IC50 [7]: 2.2 µM

O[C@@H]1CCN2CCc3cc(OCc4ccccc4)c(OCc4ccccc4)cc3[C@@H]2C1 (relative stereo)
IC50 [1]: > 20 µM
IC50 [2]: > 20 µM
IC50 [3]: > 20 µM
IC50 [4]: > 20 µM
IC50 [5]: > 20 µM
IC50 [6]: > 20 µM
IC50 [7]: > 20 µM

CCCCCCCCCCCCCCCCOc1cc2c(cc1OCCCCCCCCCCCCCCCC)[C@@H]1C[C@@H](O)C[C@@H](C)N1CC2
IC50 [1]: > 20 µM
IC50 [2]: > 20 µM
IC50 [3]: > 20 µM
IC50 [4]: > 20 µM
IC50 [5]: > 20 µM
IC50 [6]: > 20 µM
IC50 [7]: > 20 µM

CCCCCCCCCCCCCCCCOc1cc2c(cc1OCCCCCCCCCCCCCCCC)[C@@H]1C[C@H](O)C[C@@H](C)N1CC2
IC50 [1]: > 20 µM
IC50 [2]: > 20 µM
IC50 [3]: > 20 µM
IC50 [4]: > 20 µM
IC50 [5]: > 20 µM
IC50 [6]: > 20 µM
IC50 [7]: > 20 µM

C[C@@H]1C[C@H](O)C[C@H]2c3cc(OCc4cc(F)cc(F)c4)c(OCc4cc(F)cc(F)c4)cc3CCN12
IC50 [2]: 3.16 µM
IC50 [4]: 2.29 µM
IC50 [5]: 3.04 µM

COc1ccc([C@@H]2CC(=O)C[C@H]3c4cc(OCc5cc(F)cc(F)c5)c(OCc5cc(F)cc(F)c5)cc4CCN23)cc1OC (relative stereo)
IC50 [1]: > 20 µM
IC50 [2]: > 20 µM
IC50 [3]: > 20 µM
IC50 [4]: > 20 µM
IC50 [5]: > 20 µM
IC50 [6]: > 20 µM
IC50 [7]: > 20 µM

C[C@@]1(O)C[C@@H](c2ccccc2)N2CCc3cc(OCc4ccccc4)c(OCc4ccccc4)cc3[C@@H]2C1
IC50 [1]: 11.6 µM
IC50 [2]: 5.48 µM
IC50 [3]: 9.2 µM
IC50 [4]: 1.98 µM
IC50 [5]: 6.57 µM
IC50 [7]: 2.02 µM

CCOC1c2cc(OCc3cc(C)cc(C)c3)c(OCc3cc(C)cc(C)c3)cc2CCN1C(=O)OC(C)(C)C (stereo not given)
IC50 [1]: > 20 µM
IC50 [2]: > 20 µM
IC50 [3]: > 20 µM
IC50 [4]: > 20 µM
IC50 [5]: > 20 µM
IC50 [6]: > 20 µM
IC50 [7]: > 20 µM

O=C1C[C@@H](c2ccc(-c3ccccc3)cc2)N2CCc3cc(OCc4ccccc4)c(OCc4ccccc4)cc3[C@@H]2C1 (relative stereo)
IC50 [1]: > 20 µM
IC50 [2]: > 20 µM
IC50 [3]: > 20 µM
IC50 [4]: > 20 µM
IC50 [5]: > 20 µM
IC50 [6]: > 20 µM
IC50 [7]: > 20 µM

C[C@@H]1C[C@@H](O)C[C@H]2c3cc4c(cc3CCN12)OCO4
IC50 [1]: > 20 µM
IC50 [2]: > 20 µM
IC50 [3]: > 20 µM
IC50 [4]: > 20 µM
IC50 [5]: > 20 µM
IC50 [6]: > 20 µM
IC50 [7]: > 20 µM

CCCCCCOc1cc2c(cc1OCCCCCC)[C@@H]1C[C@@H](O)C[C@@H](C)N1CC2
IC50 [1]: > 20 µM
IC50 [2]: > 20 µM
IC50 [3]: > 20 µM
IC50 [4]: > 20 µM
IC50 [5]: > 20 µM
IC50 [6]: > 20 µM
IC50 [7]: > 20 µM

C[C@@H]1C[C@H](O)C[C@H]2c3cc(OCc4ccc(Br)cc4)c(OCc4ccc(Br)cc4)cc3CCN12
IC50 [2]: 2.25 µM
IC50 [4]: 3.15 µM
IC50 [5]: 2.88 µM
IC50 [7]: 2.89 µM

CCC[C@@H]1C[C@H](O)C/C=C(/CC)[C@H]2c3cc(OCc4ccccc4)c(OCc4ccccc4)cc3CCN12
IC50 [1]: > 20 µM
IC50 [2]: > 20 µM
IC50 [3]: > 20 µM
IC50 [4]: > 20 µM
IC50 [5]: > 20 µM
IC50 [6]: > 20 µM
IC50 [7]: > 20 µM

CC[C@@H]1C[C@H](O)C/C=C(/C)[C@H]2c3cc(OCc4ccccc4)c(OCc4ccccc4)cc3CCN12
IC50 [1]: > 20 µM
IC50 [2]: > 20 µM
IC50 [3]: > 20 µM
IC50 [4]: > 20 µM
IC50 [5]: > 20 µM
IC50 [6]: > 20 µM
IC50 [7]: > 20 µM

COc1ccc([C@@H]2CC(=O)C[C@H]3c4cc(OCc5ccccc5)c(OCc5ccccc5)cc4CCN23)cc1OC (relative stereo)
IC50 [1]: > 20 µM
IC50 [2]: > 20 µM
IC50 [3]: > 20 µM
IC50 [4]: > 20 µM
IC50 [5]: > 20 µM
IC50 [6]: > 20 µM
IC50 [7]: > 20 µM

COc1ccc([C@@H]2C[C@H](O)C[C@H]3c4cc(OCc5cc(C)cc(C)c5)c(OCc5cc(C)cc(C)c5)cc4CCN23)cc1OC
IC50 [1]: > 20 µM
IC50 [2]: > 20 µM
IC50 [3]: > 20 µM
IC50 [4]: > 20 µM
IC50 [5]: > 20 µM
IC50 [6]: > 20 µM
IC50 [7]: > 20 µM

C[C@@H]1C[C@@H](O)C[C@H]2c3cc(OCc4cc(F)cc(F)c4)c(OCc4cc(F)cc(F)c4)cc3CCN12
IC50 [1]: 1.88 µM
IC50 [2]: 2.11 µM
IC50 [3]: 1.71 µM
IC50 [4]: 1.89 µM
IC50 [5]: 1.96 µM
IC50 [6]: 1.35 µM
IC50 [7]: 4.42 µM

O=[N+]([O-])c1ccc([C@@H]2C[C@@H](O)C[C@H]3c4cc(OCc5ccccc5)c(OCc5ccccc5)cc4CCN23)cc1
IC50 [1]: > 20 µM
IC50 [2]: > 20 µM
IC50 [3]: > 20 µM
IC50 [4]: > 20 µM
IC50 [5]: > 20 µM
IC50 [6]: > 20 µM
IC50 [7]: > 20 µM

C[C@@H]1CC(=O)C[C@H]2c3cc4c(cc3CCN12)OCO4 (relative stereo)
IC50 [1]: > 20 µM
IC50 [2]: > 20 µM
IC50 [3]: > 20 µM
IC50 [4]: > 20 µM
IC50 [5]: > 20 µM
IC50 [6]: > 20 µM
IC50 [7]: > 20 µM

Oc1cc2c(cc1O)[C@@H]1C[C@H](O)C[C@@H](c3ccccc3)N1CC2
IC50 [1]: > 20 µM
IC50 [2]: > 20 µM
IC50 [3]: > 20 µM
IC50 [4]: > 20 µM
IC50 [5]: > 20 µM
IC50 [6]: > 20 µM
IC50 [7]: > 20 µM

C[C@@H]1CC(=O)C[C@H]2c3cc(OCc4cc(F)cc(F)c4)c(OCc4cc(F)cc(F)c4)cc3CCN12 (relative stereo)
IC50 [1]: > 20 µM
IC50 [2]: > 20 µM
IC50 [3]: > 20 µM
IC50 [4]: > 20 µM
IC50 [5]: > 20 µM
IC50 [6]: > 20 µM
IC50 [7]: > 20 µM

O[C@H]1C[C@@H](c2ccccc2)N2CCc3cc4c(cc3[C@@H]2C1)OCO4
IC50 [1]: > 20 µM
IC50 [2]: > 20 µM
IC50 [3]: > 20 µM
IC50 [4]: > 20 µM
IC50 [5]: > 20 µM
IC50 [6]: > 20 µM
IC50 [7]: > 20 µM

CCC[C@@H]1C[C@@H](O)C[C@H]2c3cc(OCc4ccccc4)c(OCc4ccccc4)cc3CCN12
IC50 [2]: 2.57 µM
IC50 [4]: 2.32 µM
IC50 [5]: 2.38 µM

C[C@@H]1CC(=O)C[C@H]2c3cc(OCc4ccccc4)c(OCc4ccccc4)cc3CCN12 (relative stereo)
IC50 [1]: 4.25 µM
IC50 [2]: 2.52 µM
IC50 [3]: 2.23 µM
IC50 [4]: > 20 µM
IC50 [5]: 2.99 µM
IC50 [6]: 2.27 µM

CC[C@@H]1C[C@H](O)C[C@H]2c3cc(OCc4ccccc4)c(OCc4ccccc4)cc3CCN12
IC50 [1]: 3.37 µM
IC50 [2]: 10.2 µM
IC50 [3]: 3.02 µM
IC50 [4]: 3.81 µM
IC50 [5]: 5.27 µM
IC50 [6]: 3.52 µM

C[C@@H]1C[C@@](C)(O)C[C@H]2c3cc(OCc4ccccc4)c(OCc4ccccc4)cc3CCN12
IC50 [1]: 2.11 µM
IC50 [2]: 6.47 µM
IC50 [3]: 1.39 µM
IC50 [5]: 5.21 µM
IC50 [6]: 2.6 µM

C[C@@H]1C[C@H](O)C[C@H]2c3cc(OCc4ccc(C(C)(C)C)cc4)c(OCc4ccc(C(C)(C)C)cc4)cc3CCN12
IC50 [2]: 1.46 µM
IC50 [4]: 2.88 µM
IC50 [5]: 2.56 µM

CCC[C@@H]1C[C@H](O)C[C@H]2c3cc(OCc4ccccc4)c(OCc4ccccc4)cc3CCN12
IC50 [2]: 6.72 µM
IC50 [4]: 3.88 µM
IC50 [5]: 5.49 µM

C[C@@H]1C[C@H](O)C[C@H]2c3cc(OCc4ccccc4)c(OCc4ccccc4)cc3CCN12
IC50 [1]: 1.95 µM
IC50 [2]: 7.22 µM
IC50 [3]: 2.5 µM
IC50 [4]: 3.26 µM
IC50 [5]: 1.06 µM
IC50 [6]: 7.67 µM

CCC[C@@H]1C[C@@H](O)/C=C\C(CC)[C@H]2c3cc(OCc4ccccc4)c(OCc4ccccc4)cc3CCN12 (stereo not given in full)
IC50 [2]: 2.72 µM
IC50 [4]: 5.61 µM
IC50 [5]: 3.43 µM

CCC[C@@H]1C[C@@](C)(O)C[C@H]2c3cc(OCc4ccccc4)c(OCc4ccccc4)cc3CCN12
IC50 [2]: 2.37 µM
IC50 [4]: 6.81 µM
IC50 [5]: 6.34 µM

CC1(C)C[C@@H](O)C[C@H]2c3cc(OCc4ccccc4)c(OCc4ccccc4)cc3CCN21 (relative stereo)
IC50 [2]: 5.01 µM
IC50 [4]: 5.44 µM
IC50 [5]: 7.22 µM
